The values that follow come from ChEMBL document CHEMBL1138207, “Engineering of a VPAC2 receptor peptide agonist to impart dipeptidyl peptidase IV stability and enhance in vivo glucose disposal” (J Med Chem, 2006).

Assay [1] concerns the target T1, Pituitary adenylate cyclase-activating polypeptide type I receptor (Homo sapiens, UniProt P41586). Description: Displacement of [125I]PACAP27 from human PAC1 receptor expressed in CHO cells. It is filed as cell-based. In outline: (§1)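 Membranes (10 µg) from CHO cells transfected with human PAC1, VPAC1 or VPAC2 receptor were incubated with 0.1 nM 125I-PACAP27 and competing peptide for 20 min at 37 °C. Buffer: 20 mM HEPES pH 7.4, 0.5% BSA, CaCl2, bacitracin. Reactions were stopped on ice. Bound ligand was collected by filtration on PEI-treated filters and counted by scintillation. Data were fit to a single-site model.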

Assay [2] concerns the target T2, Vasoactive intestinal polypeptide receptor 1 (Homo sapiens, UniProt P32241).
T2 sequence (P32241 whole entry): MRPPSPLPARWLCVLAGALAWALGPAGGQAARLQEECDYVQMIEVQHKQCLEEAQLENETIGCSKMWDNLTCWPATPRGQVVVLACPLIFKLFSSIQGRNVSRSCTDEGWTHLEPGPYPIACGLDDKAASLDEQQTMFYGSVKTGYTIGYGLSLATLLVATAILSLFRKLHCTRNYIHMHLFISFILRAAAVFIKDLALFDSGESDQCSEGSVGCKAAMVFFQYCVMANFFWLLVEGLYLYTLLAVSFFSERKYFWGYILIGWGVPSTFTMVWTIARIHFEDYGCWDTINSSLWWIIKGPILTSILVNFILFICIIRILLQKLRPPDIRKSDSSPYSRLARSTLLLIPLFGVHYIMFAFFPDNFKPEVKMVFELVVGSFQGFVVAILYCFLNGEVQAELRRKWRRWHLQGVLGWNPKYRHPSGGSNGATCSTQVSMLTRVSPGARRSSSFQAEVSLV
The assay is described as follows: Displacement of [125I]PACAP27 from human VPAC1 receptor expressed in CHO cells. It is filed as cell-based. In outline: as §1

The target of assay [3] is T1, Pituitary adenylate cyclase-activating polypeptide type I receptor. The assay is described as follows: Activity at human PAC1 receptor in CHO cells by measuring cAMP accumulation. It is filed as cell-based. In outline: (§2)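 CHO cells transfected with human PAC1, VPAC1 or VPAC2 receptor were incubated with peptide for 15 min at 37 °C. Buffer: HEPES pH 7.4 saline with 1% BSA, bacitracin and 100 µM IBMX as phosphodiesterase inhibitor. cAMP was measured by competitive 125I-cAMP scintillation proximity assay. Curves were fit to a single-site model.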

The target of assay [4] is T2, Vasoactive intestinal polypeptide receptor 1. Description: Activity at human VPAC1 receptor in CHO cells by measuring cAMP accumulation. It is filed as functional, cell-based. Summed up:
as §2
For orientation: Cyclic AMP is a second messenger, typically raised through Gs and lowered through Gi signalling.

T1 sequence (P41586 whole entry): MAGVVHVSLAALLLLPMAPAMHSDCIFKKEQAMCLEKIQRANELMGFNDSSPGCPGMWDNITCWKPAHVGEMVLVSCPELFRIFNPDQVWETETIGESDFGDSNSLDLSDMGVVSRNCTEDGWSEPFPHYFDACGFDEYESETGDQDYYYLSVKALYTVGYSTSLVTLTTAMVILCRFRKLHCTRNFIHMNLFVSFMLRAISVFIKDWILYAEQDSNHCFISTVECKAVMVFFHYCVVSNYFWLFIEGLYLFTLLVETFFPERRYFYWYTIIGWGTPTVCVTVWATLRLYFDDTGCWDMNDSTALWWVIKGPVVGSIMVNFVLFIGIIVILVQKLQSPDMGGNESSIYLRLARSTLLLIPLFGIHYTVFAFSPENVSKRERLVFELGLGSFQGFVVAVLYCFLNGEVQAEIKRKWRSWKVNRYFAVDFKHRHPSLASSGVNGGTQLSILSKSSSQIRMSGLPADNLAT

The IC50 is the concentration needed to halve the response being measured. Read a high IC50 as a need for much substance. For orientation: EC50 means the concentration at which the effect is half-maximal. Low readings indicate a more potent agent, high ones a less potent agent. Take `CC[C@H](C)[C@H](NC(=O)CNC(=O)[C@H](CC(=O)O)NC(=O)[C@H](CO)NC(=O)[C@@H](N)Cc1cnc[nH]1)C(=O)N[C@@H](Cc1ccccc1)C(=O)N[C@H](C(=O)N[C@@H](CC(=O)O)C(=O)N[C@@H](CO)C(=O)N[C@@H](Cc1ccc(O)cc1)C(=O)N[C@@H](CO)C(=O)N[C@@H](CCCN=C(N)N)C(=O)N[C@@H](Cc1ccc(O)cc1)C(=O)N[C@@H](CCCN=C(N)N)C(=O)N[C@@H](CCCCN)C(=O)N[C@@H](CCC(N)=O)C(=O)N[C@@H](CCSC)C(=O)N[C@@H](C)C(=O)N[C@H](C(=O)N[C@@H](CCCCN)C(=O)N[C@@H](CCCCN)C(=O)N[C@@H](Cc1ccc(O)cc1)C(=O)N[C@@H](CC(C)C)C(=O)N[C@@H](C)C(=O)N[C@@H](C)C(=O)N[C@H](C(=O)N[C@@H](CC(C)C)C(=O)O)C(C)C)C(C)C)[C@@H](C)O`: the IC50 in assay [1] is 3 nM; in assay [2] it was 12 nM. Further, the EC50 was 0.13 nM in assay [3] and 0.6 nM in assay [4].
